Hits are enriched below; roughly 1.8% of the tested compounds scored in any of these assays.
HTRA1 inh – HTRA1 serine protease inhibitors, primary screen, biochemical, fluorescence polarization, HTS | Q92743 | recombinant HTRA1, FP-rhodamine activity-based probe | inhibition, % at 5.96 µM | 0.5% of 340,000 active | AID 504803, 2011; in the data active means inhibition above about 36%
SIAE inh – human SIAE inhibitors, primary screen, biochemical, fluorescence polarization, FP-Rh probe, 1536-well HTS | inhibition, % at 9.66 µM | 0.69% of 370,000 active | AID 1053197, 2014 | SIAE FP-Rh probe binding;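 active means inhibition above a cutoff: mean of compounds within the control limits plus 3 SD of those, cut at about 17% in these data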
Target sequence (Q9HAT2 whole entry, looked up): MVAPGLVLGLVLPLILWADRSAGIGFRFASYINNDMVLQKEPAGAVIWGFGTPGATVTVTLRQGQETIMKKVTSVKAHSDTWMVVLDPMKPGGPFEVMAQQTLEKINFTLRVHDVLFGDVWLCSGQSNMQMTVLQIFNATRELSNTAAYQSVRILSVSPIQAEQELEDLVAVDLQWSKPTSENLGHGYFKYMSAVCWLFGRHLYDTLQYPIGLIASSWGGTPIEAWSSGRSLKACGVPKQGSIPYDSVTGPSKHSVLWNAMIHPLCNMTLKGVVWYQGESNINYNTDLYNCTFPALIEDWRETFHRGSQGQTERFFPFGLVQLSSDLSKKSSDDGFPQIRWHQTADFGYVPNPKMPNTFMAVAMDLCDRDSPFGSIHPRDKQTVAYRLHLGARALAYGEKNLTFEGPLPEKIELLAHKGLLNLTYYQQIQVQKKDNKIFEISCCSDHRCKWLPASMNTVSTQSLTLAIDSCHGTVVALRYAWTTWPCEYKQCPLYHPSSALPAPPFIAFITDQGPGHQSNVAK
DDE Tn7 FP inh – inhibitors of Tn7 peptide binding to fibrin DD(E), primary screen, biochemical, fluorescence polarization, human fibrin, Tn7 probe; Fibrinogen beta chain (Homo sapiens), P02675; FP displacement of FITC-Tn7 peptide from fibrin DD(E); 0% = median of compound wells per plate; 0.13% of 370,000 active; inhibition, % at 8.3 µM;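 active means inhibition above the mean of compounds falling within the control limits plus 3 SD of them, cut at about 14% in these data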
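Measure: % inhibition scaled between sample-field median and high-control FP; Test system: human fibrin DD(E); Quantity: 2 µM final DD(E) protein; Doses: one dose, 8.3 µM nominal; Schedule: compound with protein 10 min, then 3 h after probe, room temperature; Detection: fluorescence polarization; Medium: Tris buffer with calcium and detergent, pH 7.8.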
Tn6 DDE FP – inhibitors of Tn6 peptide binding to fibrin DD(E), primary screen, biochemical, fluorescence polarization, human fibrin, Tn6 probe | Fibrin DD(E) TRITC-Tn6 fluorescence polarization displacement | inhibition, % at 8.3 µM | Fibrinogen beta chain (Homo sapiens), P02675 | 0.21% of 370,000 active | AID 720509, 2013;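 active means inhibition above a per-campaign cutoff: mean of compounds within control limits plus 3 SD, cut at about 15% in these data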
mABHD4 FP – ABHD4 inhibitors, primary screen, biochemical, fluorescence polarization, mouse; purified mABHD4, FP-Rh probe fluorescence polarization; (Lyso)-N-acylphosphatidylethanolamine lipase (Mus musculus), Q8VD66; AID 720543, 2013; inhibition, % at 8.92 µM; 0.54% of 370,000 active;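 active means inhibition exceeding the mean over every tested compound plus 3 SD, cut at about 30% in these data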
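Doses – 8.92 µM, single dose · Material – wild-type mouse ABHD4 protein · Replication – single well per compound (singlicate) · Measure – percent inhibition of probe binding, normalized to plate controls · Schedule – 45 min compound pre-incubation plus 60 min probe step, 25 °C · Detection – fluorescence polarization with parallel and perpendicular emission, 525/598 nm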
TCR-CD3 inh – inhibitors of human TCR-CD3 interaction, primary screen, biochemical, fluorescence, TAMRA-labeled TCR probe. 0.37% of 360,000 active. inhibition, % at 9.4 µM. T-cell receptor (TCR); in the data active means inhibition above about 19%;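 further: recombinant mutant TCR 2C K166C tagged with TAMRA read by polarization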
Hits are given with their value; – = inactive; · = not tested or not shown; + = active, no number.

SMILES	HTRA1 inh	SIAE inh	DDE Tn7 FP inh	Tn6 DDE FP	mABHD4 FP	TCR-CD3 inh
O=C(NC1CC1c1ccccc1)N1CCC(c2nc3ccc(Cl)cc3[nH]2)CC1 (configuration not stated)	·	–	–	–	–	·
COC1=CC(=O)C(C2CC(=O)c3c(O)cc(O)cc3O2)=CC1=O (configuration not stated)	–	–	–	–	49	–
O=c1[nH][nH]c2c(N=Cc3ccccc3O)ccc(F)c12	46.6	·	·	·	·	·
CCc1[nH]nc2c1C(c1cccc(OC(=O)N3CCOCC3)c1)C(C#N)=C(N)O2 (configuration not stated)	–	25	–	–	–	–
COc1ccc2c(c1)c(=O)oc1c(C)c(OCc3cc(C(=O)O)oc3C)ccc12	–	–	–	–	31.9	–
CCC(C)[C@H](NC(=O)OC(C)(C)C)C(=O)N[C@@H](Cc1ccccc1)C(=O)OC (some centres not stated)	·	–	–	–	–	·
Cc1ccc(NC(=O)OC2CC3CC2[C@H]2CCCCN2[C@H]3Cc2ccccc2)cc1 (some centres not stated)	·	–	–	–	–	·
O=C(Cn1ncc2c1-c1ccccc1OC2)Nc1nc2ccccc2s1	–	–	–	–	–	19
Oc1ccccc1-c1nnc(COc2ccccc2)o1	–	–	–	–	–	33.8
O=C(NNC(=S)NC(=O)c1ccco1)c1ccc(NC(=O)c2ccccc2)cc1	–	–	–	–	–	–
Cc1onc(-c2ccc(Cl)cc2)c1-c1ccn(S(=O)(=O)c2ccccc2Cl)n1	·	–	–	–	–	·
O=C(Nc1ccc(Cl)cc1)c1cc2c(cc1O)[nH]c1ccccc12	–	51.3	–	–	–	–
C[C@H](CO)N1C[C@H](C)[C@@H](CN(C)C(=O)Nc2ccccc2)Oc2c(NC(=O)C3CCCCC3)cccc2C1=O	–	18	–	–	–	–
COc1ccc(OC)c(-c2nnc(SCC(=O)N3CCCC3)o2)c1	–	–	–	–	–	–
Cc1ccc(CNC(=O)OC(C)(C)C)c(/C=C/S(=O)(=O)NCCc2ccccc2)c1	·	–	–	–	–	·
O=C(CCC(=O)c1cccs1)NNC(=O)c1ccc(Cl)cc1	–	–	–	–	–	–
Cc1c(C#N)c(N)nc(Cl)c1C#N	–	–	–	–	–	–
Cc1ccc(-c2cc(C(F)(F)F)n3nc(C(=O)Nc4ccon4)cc3n2)cc1C	–	–	–	–	–	–
O=[N+]([O-])c1ccc2c(c1)N([O-])C1(CCCCC1)[N+]2=O	·	–	–	–	53	–
Cc1ccc(NC(=S)/C(C#N)=C2/Nc3ccccc3S2)cc1	–	–	–	–	63	–
CCOC(=O)[C@@]12CCCC3=C1N(CCC3)C(=O)[C@H]2CC(=O)NCc1cccs1	·	–	–	–	–	·
CN(C)CCCCCCCCCCC(=O)/C=N/O	–	–	–	–	–	–
COc1cc(OC)c(-c2c3cc(O)c(=O)cc-3oc3cc(O)c(O)cc23)cc1OC	–	–	–	+	–	–
C=C[C@@H]1c2ccccc2N(S(=O)(=O)c2ccc(C)cc2)[C@H](c2ccccc2)C1(C#N)C#N	–	–	–	–	–	–
O=C(Nc1ccc(Cl)cc1)C1CCCN1S(=O)(=O)c1cccc2cccnc12 (configuration not stated)	·	–	–	–	–	·
SMILES	HTRA1 inh	SIAE inh	DDE Tn7 FP inh	Tn6 DDE FP	mABHD4 FP	TCR-CD3 inh
Cc1ccccc1Cn1cc(COC(=O)NCC(C)C)nn1	·	–	–	–	–	·
COc1ccc2ccccc2c1C=Nn1c(-c2n[nH]c3c2CCC3)n[nH]c1=S	·	–	–	–	–	·
CN(CCO)c1ccc(C=NNc2ccc([N+](=O)[O-])cc2S(=O)(=O)Nc2ccccc2C(=O)O)cc1	·	–	–	–	46.1	–
Oc1c(Cl)cc(CN2CCCCC2)c2cccnc12	46	·	·	·	·	·
Cc1cc2nc(-c3ccc(SCC(=O)Nc4ccc(S(=O)(=O)NC5CC5)cc4)nc3)[nH]c2cc1C	–	–	–	28.6	–	–
COc1ccc(S(=O)(=O)Nc2ccc(O)c3ccccc23)cc1	–	–	–	–	37	–
O=C(Nc1ccc(F)cc1)Nc1c(-c2ccccc2)nc2ncccn12	·	–	–	–	–	·
O=C(Cc1cccc2ccccc12)Nc1ccc(-c2cc3ccccc3oc2=O)cc1	–	–	–	–	–	38.0
COc1ccc(C(=O)N/N=C/c2cc3ccccc3[nH]c2=S)cc1	–	–	–	–	–	30
CCCC(=Nc1ccccc1)C1=C(O)C(C(=O)OC)C(C)(C)CC1=O (configuration not stated)	–	–	–	–	–	–
S=c1[nH]nc(-c2cc(-c3ccccc3)n[nH]2)n1N=Cc1c[nH]c2ccccc12	·	–	–	–	–	·
CN(CCOC(=O)c1cc2ccccc2o1)C1CN(Cc2cn(Cc3cccc(F)c3)nn2)S(=O)(=O)C1 (configuration not stated)	·	–	–	–	–	·
CCc1nc(C)ccc1OCC(=O)NCCCN(C)C	–	20	–	–	–	–
COC(=O)[C@]12C[C@H](CC(=O)NCCC(C)C)C(=O)N(Cc3cccc4ccccc34)C1=C[C@H](C1CCCC1)O[C@@H]2C	·	–	–	–	–	·
COC(=O)[C@]12C[C@H](CC(=O)N3CCN(C(=O)C4CC4)CC3)C(=O)N(Cc3ccco3)C1=C[C@H](C1CCCC1)O[C@@H]2C	·	–	–	–	–	·
COc1ccc(-c2cc(C(F)(F)F)n3nc(C(=O)Nc4cc(C)on4)cc3n2)cc1OC	–	18	–	–	–	–
COc1cccc2sc(Nc3nc(-c4cc5ccccc5oc4=O)cs3)nc12	–	–	–	–	–	19.0
O=C(Cn1nnc(-c2ccccc2F)n1)Nc1ccc(Cl)c(Cl)c1	·	–	–	–	–	·
COc1ccc(-c2cc(C(=O)NN=C/C(C)=C/c3ccccc3)[nH]n2)cc1	·	–	–	–	–	·
Cc1ccccc1C(=O)N1CCC(C(=O)Nc2cccc(F)c2)CC1	–	26	–	–	–	–
CCCCNc1c(-c2ccc(SC3CCCCC3)c(OC)c2)nc2ccc(C)cn12	–	–	–	–	–	–
COc1ccc(S[C@]2(C(=O)NCC(C)C)CC(=O)N[C@@H]2c2ccc(OC)cc2)cc1	·	–	–	–	–	·
Cc1ccc(C(=O)OCC(=O)Nc2ccccc2N2CCOCC2)cc1	–	18	–	–	–	–
CC1CCN(C2=C(NS(=O)(=O)c3ccccc3)C(=O)c3ccccc3C2=O)CC1	–	–	–	–	–	–
CC(=O)c1cc(O)c2ccccc2c1O	–	–	–	–	38.6	–

High-throughput results deposited in PubChem BioAssay by The Scripps Research Institute Molecular Screening Center.
